The source of these data is paper PMC4966677 (ACS infectious diseases, 2015).

In one data set the test system is Mtb-infected macrophages. Description: Growth inhibition of Mtb in IFN-γ-activated J774 macrophages. In kind it is cell-based, Mycobacterium tuberculosis. Particulars: read-out: In vitro anti-Mtb activity, Mtb-infected macrophages (IC90); IC90 in macrophages activated with γ-interferon.
The next data set relates to M. tuberculosis H37Rv. Description: Microplate Alamar Blue assay. Conditions: for In vitro anti-Mtb activity MABA-MIC H37Rv: Minimum Inhibitory Concentration, strain H37Rv; for Activity in standard MIC assay (in words): strain not given. It is filed as cell-based, Mycobacterium tuberculosis. (Resazurin is reduced to fluorescent resorufin, in cell work by metabolically active cells.)

Data set [1] in a line: Tolerability in guinea pigs during the efficacy study. In kind it is in vivo, guinea pig. Conditions: L01-Z08 20 mg/kg and L335-M34 50 mg/kg once daily alone or in combination for 6 weeks.
Another data set relates to M. tuberculosis Erdman. The data set can be described thus: Microplate Alamar Blue assay. Conditions: Minimum Inhibitory Concentration, strain Erdman. In kind it is cell-based, Mycobacterium tuberculosis.
The nature of data set [2]: Oral pharmacokinetics in guinea pig plasma. It is filed as in vivo. Particulars: for AUCALL / CMAX / Clearance / Half-life / TMAX / VD (Volume of distribution): oral; for Oral bioavailability (in words): guinea pigs, oral dosing.
Another data set relates to Mtb H37Rv. The data set can be described thus: Chronic TB infection model in guinea pigs, lung CFU. It is filed as in vivo. Particulars: added to the standard regimen HRZ, guinea pig lungs, after 6 weeks of treatment.
Data set [3] concerns Human PTP panel: PTP1B, TC-PTP, SHP1, SHP2, FAp1, Lyp, Meg2, HePTP, laforin, VHX, VHR, LMWPTP, Cdc14A, PTPα, LAR, CD45, PTPRG. The data set can be described thus: Human PTP panel selectivity, pNPP assay. It is filed as biochemical. In a few lines:
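Each PTP expressed in and purified from E. coli, used at 5 nM final. The reaction is started by adding enzyme to pNPP, set at that PTP's Km, plus varying test compound concentrations. It is stopped after 15 min with 5N NaOH. p-Nitrophenol is read at 405 nm, corrected with a no-enzyme control. IC50 is fit to AI/A0 = IC50/(IC50+[I]).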

The target in the next data set is mPTPA (Mycobacterium tuberculosis, UniProt P9WIA1).
Another data set addresses mPTPB (Mycobacterium tuberculosis, UniProt I6WXK4).
[4] abbreviates: guinea pig, Co-admin: L335M34 50 mg/kg and L01Z08 20 mg/kg together.
Setting [5] is: guinea pig, Single (given alone), L335M34 50 mg/kg, L01Z08 20 mg/kg.

Where “and” joins values, the source holds several entries; their conditions need not be identical. Equal values may be shown once.

Sequence of mPTPB (I6WXK4 whole entry, looked up): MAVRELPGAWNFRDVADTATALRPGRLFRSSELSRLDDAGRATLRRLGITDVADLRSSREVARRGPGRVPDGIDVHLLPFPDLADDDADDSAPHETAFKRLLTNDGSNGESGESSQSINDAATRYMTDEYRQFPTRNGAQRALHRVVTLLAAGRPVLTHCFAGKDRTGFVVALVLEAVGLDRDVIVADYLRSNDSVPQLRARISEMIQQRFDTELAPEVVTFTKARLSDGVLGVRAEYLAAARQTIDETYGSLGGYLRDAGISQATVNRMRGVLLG
Sequence of mPTPA (P9WIA1 whole entry): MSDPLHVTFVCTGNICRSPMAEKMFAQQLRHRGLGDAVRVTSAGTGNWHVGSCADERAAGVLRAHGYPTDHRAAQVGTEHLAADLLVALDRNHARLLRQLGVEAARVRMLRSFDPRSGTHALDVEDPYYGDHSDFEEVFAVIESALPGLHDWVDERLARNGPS

What is called IC90 is the concentration at which the effect reaches the 90% level. As for `O=C(O)c1cc2c(C#Cc3cccc(C(F)(F)F)c3)c(-c3ccccc3)oc2cc1O` [Compound L01-Z08], the IC90 in the data set on Mtb-infected macrophages is below 5000 nM. In the data set with M. tuberculosis H37Rv, the “In vitro anti-Mtb activity MABA-MIC H37Rv” value is >10 >10 uM and the “Activity in standard MIC assay (in words)” value is “inactive”. The Signs of toxicity entry in [1] is “no overt signs of toxicity”. In addition, the “In vitro anti-Mtb activity MABA-MIC Erdman” value in the data set with M. tuberculosis Erdman is reported as >10 >10 uM. In addition, in [2] (setting [4]), the AUCALL turned out to be 28161.76 ng·h/mL, the CMAX is 3059.668 ng/mL, the Clearance amounted to 11.6927 mL/min/kg and the Half-life was 6.141 h. Besides, in data set [2] (setting [4]), the TMAX was 1.587 h and the “VD (Volume of distribution)” value came out at 6215.132. In data set [2] (setting [5]), this compound registered an AUCALL of 13166.89 ng·h/mL, a CMAX of 1870.43 ng/mL, a Clearance of 25.3079 mL/min/kg and a Half-life of 5.512 h. Further, in data set [2] (setting [5]), the TMAX is 1.587 h and the “VD (Volume of distribution)” value turned out to be 12074.939. Moreover, the “Oral bioavailability (in words)” value in data set [2] was “good oral bioavailability”.
Usually IC50 stands for the midpoint of a concentration-inhibition curve. In general, Ki refers to the dissociation constant of the complex between target and ligand, obtained from inhibition or displacement. Consider `Cc1c(Br)cc(NC(=O)CS(=O)(=O)O)cc1Br` [Compound L335-M34], for which, in the data set with Mtb-infected macrophages, the IC90 is 1380 nM. In the data set on M. tuberculosis H37Rv, the “In vitro anti-Mtb activity MABA-MIC H37Rv” value is given as >10 >10 uM and the “Activity in standard MIC assay (in words)” value is recorded as “devoid of activity”. Further, the “Further reduction of mean lung CFU relative to HRZ” value in the data set with Mtb H37Rv is reported as 0.17 log10. Besides, the “Activity against a panel of human PTPs” value in [3] (at concentrations below 3 μM) is given as “no significant activity”. In addition, the “Fold selectivity vs. PTP panel” value in [3] (panel of 17 human PTPs) was above 20 fold. For the same compound, the Signs of toxicity result in [1] is “no overt signs of toxicity”. Moreover, the “In vitro anti-Mtb activity MABA-MIC Erdman” value in the data set on M. tuberculosis Erdman is >10 >10 uM. For the same compound, in data set [2] (setting [4]), the AUCALL came to 52752.61 ng·h/mL, the CMAX is 7064.956 ng/mL, the Clearance came out at 15.8339 mL/min/kg and the Half-life was found to be 4.16 h. Further, in data set [2] (setting [4]), the TMAX came to 2.5 h and the “VD (Volume of distribution)” value worked out at 5702.19. Also, in data set [2] (setting [5]), the AUCALL came out at 54406.61 ng·h/mL, the CMAX was found to be 5142.47 ng/mL, the Clearance is 15.291 mL/min/kg and the Half-life was found to be 5.197 h. For the same compound, in [2] (setting [5]), the TMAX stood at 2.5 h and the “VD (Volume of distribution)” value came out at 6878.467. Besides, the “Time plasma concentration stays 10-fold in excess of biochemical IC50” value in data set [2] (guinea pig, single oral dose, L335-M34 50 mg/kg, L01-Z08 20 mg/kg) is 12–14 hours and 12–24 hours. Besides, the “Oral bioavailability (in words)” value in data set [2] is given as “good oral bioavailability”. In addition, at mPTPA, the “Mode of mPTPA inhibition” value is “reversible and competitive inhibitor”. Moreover, the IC50 on mPTPA (read-out: Biochemical potency against target (IC50, nM) mPTPA, pH 7) worked out at 160 nM. For the same compound, the Ki at mPTPA (read-out: Ki for mPTPA) stood at 56 ± 2 nM. Also, at mPTPB, the “Activity against mPTPB” value is “no significant activity” and the “Fold selectivity vs. mPTPA/B (mPTPA inhibitor over mPTPB)” value is recorded as above 20 fold. The IC50 on mPTPB (read-out: Biochemical potency against target (IC50, nM) mPTPB, pH 7) was above 3200 nM.
